These results are taken from ChEMBL document CHEMBL3286310, “Synthesis and biological evaluation of novel N-aryl maleimide derivatives clubbed with α-hydroxyphosphonates” (2014).

≈ marks a conversion by molar mass, not a printed value.

What all share (format): functional
For experiment [1], the system named is Aspergillus clavatus. In words: Antimicrobial activity against Aspergillus clavatus MTCC 1323 at 100 ug/disc after 48 hrs by agar cup plate method. The conditions noted are these: MTCC 1323, 48 h, read-out: DIZ. The essentials:
(§1)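 Agar cup plate diffusion with fungal inocula reseeded in Czapek Dox broth for 48 h at 25 °C. Compounds diluted in DMF, with DMF alone as control and griseofulvin as standard. Inhibition-zone diameter read by caliper, each zone measured three times and averaged.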

For experiment [2], the system named is Candida tropicalis. In words: Antimicrobial activity against Candida tropicalis MTCC 184 at 100 ug/disc after 48 hrs by agar cup plate method. The conditions noted are these: MTCC 184, 48 h, read-out: DIZ. The gist of the method: as §1
In experiment [3] the test system is Bacillus subtilis. As to the kind of experiment: Antimicrobial activity against Bacillus subtilis NCIM 2250 after 24 hrs by NCCLS M7-A5 method. The conditions noted are these: NCIM 2250, 24 h. The gist of the method:
(§2)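 MIC by agar dilution on Mueller-Hinton agar plates, following NCCLS M7-A5. MIC was taken as the lowest concentration with no visible growth after 24 h incubation at 37 °C.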

Experiment [4] concerns Escherichia coli. As to the kind of experiment: Antimicrobial activity against Escherichia coli ATCC 25922 after 24 hrs by NCCLS M7-A5 method. The conditions noted are these: ATCC 25922, 24 h. The essentials:
as §2

Experiment [5] concerns Aspergillus clavatus. As to the kind of experiment: Antimicrobial activity against Aspergillus clavatus MTCC 1323 after 24 hrs by NCCLS M7-A5 method. The conditions noted are these: MTCC 1323, 24 h. The essentials:
as §2

Experiment [6] has as its system Escherichia coli. In words: Antimicrobial activity against Escherichia coli ATCC 25922 at 100 ug/disc after 24 hrs by agar cup plate method. The conditions noted are these: ATCC 25922, 24 h, read-out: DIZ. The gist of the method:
(§3)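 Agar cup plate diffusion with bacterial inocula reseeded in Mueller-Hinton broth for 24 h at 37 °C. Compounds diluted in DMF, with DMF alone as control and streptomycin as standard. Inhibition-zone diameter read by caliper, each zone measured three times and averaged.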

The subject of experiment [7] is Candida tropicalis. As to the kind of experiment: Antimicrobial activity against Candida tropicalis MTCC 184 after 24 hrs by NCCLS M7-A5 method. The conditions noted are these: MTCC 184, 24 h. The gist of the method: as §2
Experiment [8] has as its system Bacillus subtilis. As to the kind of experiment: Antimicrobial activity against Bacillus subtilis NCIM 2250 at 100 ug/disc after 24 hrs by agar cup plate method. The conditions noted are these: NCIM 2250, 24 h, read-out: DIZ. The essentials: as §3
Experiment [9] relates to Aspergillus niger. In words: Antimicrobial activity against Aspergillus niger MCIM 545 at 100 ug/disc after 48 hrs by agar cup plate method. The conditions noted are these: MCIM 545, 48 h, read-out: DIZ. The essentials: as §1
The subject of experiment [10] is Candida albicans. In words: Antimicrobial activity against Candida albicans MTCC 277 at 100 ug/disc after 48 hrs by agar cup plate method. The conditions noted are these: MTCC 277, 48 h, read-out: DIZ. The essentials:
as §1

Experiment [11] concerns Candida albicans. As to the kind of experiment: Antimicrobial activity against Candida albicans MTCC 277 after 24 hrs by NCCLS M7-A5 method. The conditions noted are these: MTCC 277, 24 h. The gist of the method:
as §2

In experiment [12] the test system is Aspergillus niger. In words: Antimicrobial activity against Aspergillus niger MCIM 545 after 24 hrs by NCCLS M7-A5 method. The conditions noted are these: MCIM 545, 24 h. The gist of the method:
as §2

In general, MIC refers to the smallest concentration in the dilution series that meets the test's criterion for growth inhibition. For the molecule `CCOP(=O)(OCC)C(O)C1=C(N(C)C)C(=O)N(c2ccccc2)C1=O` (stereo unspecified), the zone of inhibition at 100 µg/disc in the experiment on Aspergillus clavatus [1] amounted to 16.3 mm; in the experiment with Candida tropicalis [2], 16.1 mm; in the experiment with Escherichia coli [6] it was 13.2 mm; in the experiment on Bacillus subtilis [8] it was 13.4 mm. The MIC in the experiment with Bacillus subtilis [3] came to 25 µg/mL (≈ 65.4 µM); against Escherichia coli [4] it was 20 µg/mL (≈ 52.3 µM); in the experiment on Aspergillus clavatus [5], 20 µg/mL (≈ 52.3 µM); in the experiment with Candida tropicalis [7] it was 20 µg/mL (≈ 52.3 µM).

On to `CCOP(=O)(OCC)C(O)C1=C(N(C)C)C(=O)N(c2ccc(Br)cc2)C1=O` (stereo unspecified), for which the zone of inhibition at 100 µg/disc was determined as 16.4 mm with Aspergillus clavatus [1]; 16.8 mm in the experiment on Candida tropicalis [2]; 15.5 mm in the experiment on Aspergillus niger [9]; 13.8 mm in the experiment on Candida albicans [10]; 13.1 mm with Escherichia coli [6]; 15.1 mm with Bacillus subtilis [8]. Also, the MIC against Bacillus subtilis [3] was 20 µg/mL (≈ 43.4 µM); in the experiment with Escherichia coli [4], 25 µg/mL (≈ 54.2 µM); against Aspergillus clavatus [5] it was 20 µg/mL (≈ 43.4 µM); with Candida albicans [11], 25 µg/mL (≈ 54.2 µM); in the experiment with Aspergillus niger [12], 20 µg/mL (≈ 43.4 µM); in the experiment with Candida tropicalis [7], 15 µg/mL (≈ 32.5 µM).

As for `CCOP(=O)(OCC)C(O)C1=C(N(C)C)C(=O)N(c2ccc(F)cc2)C1=O` (stereo unspecified), the zone of inhibition at 100 µg/disc with Aspergillus clavatus [1] worked out at 17.3 mm; in the experiment on Candida tropicalis [2], 16.7 mm; in the experiment with Aspergillus niger [9], 16.4 mm; with Candida albicans [10], 16.5 mm; in the experiment with Escherichia coli [6], 15.8 mm; in the experiment with Bacillus subtilis [8], 15.6 mm. Also, the MIC worked out at 10 µg/mL (≈ 25 µM) with Bacillus subtilis [3]; 10 µg/mL (≈ 25 µM) with Escherichia coli [4]; 10 µg/mL (≈ 25 µM) in the experiment on Aspergillus clavatus [5]; 15 µg/mL (≈ 37.5 µM) in the experiment on Candida albicans [11]; 15 µg/mL (≈ 37.5 µM) against Aspergillus niger [12]; 15 µg/mL (≈ 37.5 µM) in the experiment on Candida tropicalis [7].

With `CCOP(=O)(OCC)C(O)C1=C(N(C)C)C(=O)N(c2cccc(C(F)(F)F)c2)C1=O` (stereo unspecified), the zone of inhibition at 100 µg/disc worked out at 17.4 mm with Aspergillus clavatus [1]; 17.2 mm in the experiment with Candida tropicalis [2]; 16.6 mm with Aspergillus niger [9]; 15.2 mm in the experiment on Candida albicans [10]; 15.7 mm in the experiment with Escherichia coli [6]; 15.4 mm in the experiment with Bacillus subtilis [8]. Besides, the MIC with Bacillus subtilis [3] was 15 µg/mL (≈ 33.3 µM); in the experiment with Escherichia coli [4] it was 10 µg/mL (≈ 22.2 µM); in the experiment on Aspergillus clavatus [5], 10 µg/mL (≈ 22.2 µM); against Candida albicans [11], 20 µg/mL (≈ 44.4 µM); against Aspergillus niger [12], 15 µg/mL (≈ 33.3 µM); against Candida tropicalis [7] it was 10 µg/mL (≈ 22.2 µM).

With `CCOP(=O)(OCC)C(O)C1=C(N(C)C)C(=O)N(c2ccc(Cl)cc2)C1=O` (stereo unspecified), the zone of inhibition at 100 µg/disc was 15.9 mm in the experiment on Candida tropicalis [2], 15.8 mm in the experiment with Aspergillus niger [9] and 13.4 mm in the experiment on Escherichia coli [6]. The MIC against Escherichia coli [4] was 25 µg/mL (≈ 60 µM); against Aspergillus niger [12], 20 µg/mL (≈ 48 µM); in the experiment on Candida tropicalis [7] it was 25 µg/mL (≈ 60 µM).

Consider `CCOP(=O)(OCC)C(O)C1=C(N(C)C)C(=O)N(c2cccc(Cl)c2)C1=O` (stereo unspecified), for which the zone of inhibition at 100 µg/disc worked out at 16.2 mm in the experiment on Aspergillus clavatus [1]; 17.1 mm in the experiment on Candida tropicalis [2]; 13.6 mm in the experiment on Aspergillus niger [9]; 16.6 mm with Candida albicans [10]; 13.5 mm with Escherichia coli [6]; 15.8 mm in the experiment on Bacillus subtilis [8]. The minimal inhibitory concentration (MIC) against Bacillus subtilis [3] came to 10 µg/mL (≈ 24 µM); with Escherichia coli [4], 20 µg/mL (≈ 48 µM); against Aspergillus clavatus [5], 20 µg/mL (≈ 48 µM); against Candida albicans [11], 10 µg/mL (≈ 24 µM); with Aspergillus niger [12], 25 µg/mL (≈ 60 µM); against Candida tropicalis [7], 10 µg/mL (≈ 24 µM).

For the molecule `CCOP(=O)(OCC)C(O)C1=C(N(C)C)C(=O)N(c2ccccc2Cl)C1=O` (stereo unspecified), the zone of inhibition at 100 µg/disc was found to be 16.8 mm in the experiment on Aspergillus clavatus [1]; 16.2 mm with Candida tropicalis [2]; 16.6 mm in the experiment on Aspergillus niger [9]; 15.1 mm in the experiment with Candida albicans [10]; 15.4 mm with Escherichia coli [6]; 13.6 mm in the experiment on Bacillus subtilis [8]. The minimum inhibitory concentration (MIC) worked out at 20 µg/mL (≈ 48 µM) with Bacillus subtilis [3]; 15 µg/mL (≈ 36 µM) with Escherichia coli [4]; 15 µg/mL (≈ 36 µM) with Aspergillus clavatus [5]; 20 µg/mL (≈ 48 µM) against Candida albicans [11]; 15 µg/mL (≈ 36 µM) against Aspergillus niger [12]; 20 µg/mL (≈ 48 µM) in the experiment with Candida tropicalis [7].

As to `COC1=CC(=O)C[C@@H](C)[C@]12Oc1c(Cl)c(OC)cc(OC)c1C2=O` [GRISEOFULVIN], the zone of inhibition at 100 µg/disc stood at 17.6 mm in the experiment on Aspergillus clavatus [1], 17.3 mm in the experiment with Candida tropicalis [2], 16.9 mm in the experiment with Aspergillus niger [9] and 16.8 mm with Candida albicans [10]. For the same molecule, the MIC in the experiment on Aspergillus clavatus [5], in the experiment with Candida albicans [11], in the experiment on Aspergillus niger [12] and in the experiment with Candida tropicalis [7] was 5 µg/mL (≈ 14.2 µM) in each case.

As for `CN[C@@H]1[C@H](O[C@H]2[C@H](O[C@H]3[C@H](O)[C@@H](O)[C@H](N=C(N)N)[C@@H](O)[C@@H]3N=C(N)N)O[C@@H](C)[C@]2(O)C=O)O[C@@H](CO)[C@H](O)[C@H]1O` [STREPTOMYCIN], the MIC in the experiment with Bacillus subtilis [3] and against Escherichia coli [4] was 5 µg/mL (≈ 8.6 µM) each time. Also, the zone of inhibition at 100 µg/disc worked out at 16.4 mm in the experiment with Escherichia coli [6] and 16.2 mm with Bacillus subtilis [8].
